PubChem BioAssay
Records with an inconclusive call do not appear.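 How the source made its calls, unless noted: active means inhibition over a set limit, the all-compound mean plus 3 SD, in both replicate runs; inconclusive means over that limit in just one replicate run; inactive means at or under that limit in both runs.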

What was measured:
[1] = S. cerevisiae growth inhibition in permissive medium (OD615), pilot counter-assay for S. cerevisiae lifespan shortening project, permissive growth control (AID 705;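 active means growth inhibition above 25% in both replicates, a cutoff set 3 SD above the mean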); details: OD615, 24 h, at 10 µM, hits give high values
Summary of the method: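 System: Engineered DeaD yeast | Buffer or medium: SC raffinose/galactose permissive medium | Doses: 10 µM single dose, 0.25% DMSO | Times: 24 h exposure, 30 °C | Measured by: OD615 turbidity read | Read-out: Yeast growth inhibition indicated by reduced 24 h OD615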

[2] = S. cerevisiae growth inhibition in restrictive medium, OD615, pilot screen, restrictive growth control, yeast lifespan reduction project (AID 706;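 active means growth inhibition above a set limit, 3 SD over mean compound inhibition, in both replicates, cut at about 43% in these data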;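 further: modified DeaD lifespan yeast strain shifted to restrictive glucose medium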); details: OD615, 48 h, at 10 µM, hits give high values
Summary of the method: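 Assay system: engineered S. cerevisiae DeaD strain; Buffer or medium: CSMM-D glucose medium; Dosing: 10 µM compound, 0.25% DMSO; Times: cell pre-growth 4 h, compound exposure 48 h, 30 °C; Detection: absorbance (optical density) measured at 615 nm.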

[3] = doxorubicin toxicity protection in MRP-1 cells – H69AR cells, CellTiter-Glo, duplicate, MRP-1 activator project, pilot screen (AID 807;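 active means viability increase at or above a cutoff of the median across tested compounds plus 3 SD, cut at about 8.5% in these data, passing the limit was not always enough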;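 further: compound pretreatment 18-22 h then 72 h combined with doxorubicin; 0% = doxorubicin alone and 100% = vehicle without doxorubicin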); details: H69AR viability with doxorubicin, CellTiter-Glo luminescence; at 10 µM; hits give high values
[4] = viability of HCT116 without oncogenic beta-catenin – human colon tumor cells, pilot screen (AID 823;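 active means cell viability at or below a set limit in both duplicate runs, the limit being the all-compound median minus 4 SD, cut at about 23% in these data, passing the limit was not always enough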;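 further: 0% = wells killed by 20 µM Hyamine and 100% = untreated DMSO cell wells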); details: HCT116 beta-catenin knockout viability, CellTiter-Glo, 60 h; at 10 µM; hits give low values
[5] = viability of PTEN-null HCT116 cells – cell-based, HCT116 clonal line, CellTiter-Glo, pilot screen (AID 824;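 active means viability at or below 27.92% in each of two runs, the all-compound median minus 4 SD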;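 further: 0% = 20 µM Hyamine control and 100% = vehicle cell control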); details: HCT116 PTEN-deleted viability, 60 h, at 10 µM, hits give low values
[6] = RAM pathway blockade in budding yeast – dse1pr::URA3 reporter, 5-FOA selection, pilot screen (AID 869);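 further: 0% = DMSO wells with no growth and 100% = 10 µM 1-NA-PP1 with full growth; RAM network block rescues cells from 5-FOA so hits raise OD615 growth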; details: S. cerevisiae dse1pr::URA3 5-FOA growth, OD615, 2 d; at 10 µM; hits give high values; strain carries analog-sensitive mutant Cbk1 kinase
[7] = RAM signaling pathway blockade in yeast – S. cerevisiae, Pdr1DBD-CYC8 efflux-inhibited sensitized strain, primary screen (AID 1298;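 active means RAM network inhibition above 8.4% in each of two replicates, 3 SD over the compound average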;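 further: 0% = DMSO untreated cells without growth and 100% = 10 µM 1-NA-PP1 full growth; higher means more yeast growth rescued from 5-FOA killing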); details: S. cerevisiae cbk1-as DSE1-URA3 strain, 5-FOA growth OD615, 2 d; at 50 µM; hits give high values

COc1ccccc1N1CCN(C(=O)c2sc3nc(-c4ccc(F)cc4)cn3c2C)CC1
inactive: growth inhibition [1] -6.38% | growth inhibition [2] 2.76% | viability increase [3] -1.57% | viability [4] 57.6% | viability [5] 58.8% | inhibition [6] 0.235% | RAM network inhibition [7] 1.42%

N#Cc1nc(COc2cccc(Cl)c2)oc1NCc1ccco1
inactive: growth inhibition [1] -14% | growth inhibition [2] 3.77% | viability increase [3] -2.87% | viability [4] 89% | viability [5] 89.4% | inhibition [6] 1.65% | RAM network inhibition [7] 7.41%

CCC(CO)N=CC1=C(O)C(C(=O)c2ccccc2)CCC1=O (configuration not stated)
inactive: growth inhibition [1] -10.4% | growth inhibition [2] -14.8% | viability increase [3] 1.63% | viability [4] 96.5% | viability [5] 105% | inhibition [6] 0.62% | RAM network inhibition [7] 2.38%

O=C(CC1Sc2ncnn2C1=O)Nc1ccc(Br)cc1 (configuration not stated)
inactive: growth inhibition [1] -5.64% | growth inhibition [2] -9.71% | viability increase [3] -1.23% | viability [4] 106% | viability [5] 100% | inhibition [6] 1.93% | RAM network inhibition [7] 5.71%

CCSc1nnc(NC(=O)CSc2nc3c(c(=O)n2-c2ccccc2)SCC3)s1
inactive: growth inhibition [1] -6.26% | growth inhibition [2] -2.77% | viability increase [3] -1.11% | viability [4] 100% | viability [5] 103% | inhibition [6] 2.82% | RAM network inhibition [7] 4.35%

C=CCn1c(NCc2cc(C)ccc2O)nc2ccccc21
inactive: growth inhibition [1] -18.2% | growth inhibition [2] -17.9% | viability increase [3] -2.74% | viability [4] 82.8% | viability [5] 70.6% | inhibition [6] -0.74% | RAM network inhibition [7] 2.04%

CCOC(=O)C(C)c1nn(C)c(=O)c2ccccc12 (configuration not stated)
inactive: growth inhibition [1] -3.15% | growth inhibition [2] -5.69% | viability increase [3] -2.34% | viability [4] 97.4% | viability [5] 92.7% | inhibition [6] 1.42% | RAM network inhibition [7] 1.72%

Cc1noc(C)c1S(=O)(=O)N(CC(=O)Nc1ccc2c(c1)OCCO2)c1ccc(C(C)C)cc1
inactive: growth inhibition [1] -19.3% | growth inhibition [2] -5.11% | viability increase [3] -5.12% | viability [4] 56.8% | viability [5] 48.7% | inhibition [6] 1.71% | RAM network inhibition [7] 1.99%

CCOCCn1c(SCCc2ccccc2)nc2c1c(=O)[nH]c(=O)n2C
inactive: growth inhibition [1] -3.39% | growth inhibition [2] 10.7% | viability increase [3] -1.92% | viability [4] 98.8% | viability [5] 98.9% | inhibition [6] 1.69% | RAM network inhibition [7] 0.11%

COc1ccccc1N1CCN(C(=O)C2CCN(S(=O)(=O)c3ccccc3)CC2)CC1
inactive: growth inhibition [1] -0.075% | growth inhibition [2] 2.96% | viability increase [3] -1.42% | viability [4] 92.6% | viability [5] 95.6% | inhibition [6] 1.07% | RAM network inhibition [7] 5.76%

c1ccc(-n2ncc3c(NCc4cccnc4)ncnc32)cc1
inactive: growth inhibition [1] -9.01% | growth inhibition [2] 2.41% | viability increase [3] 3.3% | viability [4] 88.1% | viability [5] 83.6% | inhibition [6] 2.49% | RAM network inhibition [7] 0.31%

COc1ccccc1N(CC(=O)N1CCCCCC1)S(C)(=O)=O
inactive: growth inhibition [1] -11.6% | growth inhibition [2] -10.7% | viability increase [3] -1.57% | viability [4] 89.1% | viability [5] 92.5% | inhibition [6] 0.495% | RAM network inhibition [7] 2.63%

CCCc1nc(N)nc2c1C(=O)CC(C)(C)C2
inactive: growth inhibition [1] -15.1% | growth inhibition [2] 3.37% | viability increase [3] -1.08% | viability [4] 89.4% | viability [5] 87.6% | inhibition [6] 1.54% | RAM network inhibition [7] 0.27%

O=C(CSc1cn(CCNC(=O)c2ccccc2)c2ccccc12)NCc1ccco1
inactive: growth inhibition [1] -4.76% | growth inhibition [2] -10.4% | viability increase [3] -5.29% | viability [4] 84.1% | viability [5] 84.3% | inhibition [6] 0.64% | RAM network inhibition [7] 5.98%

Cc1ccc(S(=O)(=O)NCc2ccco2)cc1C
inactive: growth inhibition [1] -1.9% | growth inhibition [2] -6.06% | viability increase [3] -3.83% | viability [4] 100% | viability [5] 97.2% | inhibition [6] 0.075% | RAM network inhibition [7] 2.42%

COc1ccc(C(=O)c2cn[nH]c2-c2cc(Cl)ccc2O)cc1
inactive: growth inhibition [1] 3.93% | growth inhibition [2] 4.28% | viability increase [3] -1.77% | viability [4] 87.7% | viability [5] 78.7% | inhibition [6] 1.17% | RAM network inhibition [7] 3.53%

COc1ccc(C(C#N)(CCC#N)CCC#N)cc1OC
inactive: growth inhibition [1] -14.5% | growth inhibition [2] -4.89% | viability increase [3] -1.32% | viability [4] 99.7% | viability [5] 105% | inhibition [6] 1.13% | RAM network inhibition [7] 3.89%

O=C(CN1C(=O)COc2ccccc21)Nc1ccc(F)cc1
inactive: growth inhibition [1] -5.98% | growth inhibition [2] 6.11% | viability increase [3] -5.59% | viability [4] 106% | viability [5] 91.6% | inhibition [6] 1.26% | RAM network inhibition [7] 0.3%

Cc1c(C(=O)NCc2ccc3c(c2)OCO3)oc2ccc(S(=O)(=O)N3CCCCCC3)cc12
inactive: growth inhibition [1] -14% | growth inhibition [2] -7.72% | viability increase [3] -1.19% | viability [4] 77.5% | viability [5] 77.3% | inhibition [6] 1.82% | RAM network inhibition [7] 10.9%

Cc1c(NC(=O)C(C)N2C(=O)C3C4C=CC(C4)C3C2=O)c(=O)n(-c2ccccc2)n1C (configuration not stated)
inactive: growth inhibition [1] -8.7% | growth inhibition [2] -11.3% | viability increase [3] -0.72% | viability [4] 95.4% | viability [5] 93.2% | inhibition [6] 1.39% | RAM network inhibition [7] 2.56%

COCCn1c(SCC(=O)Nc2ccccc2)nc2c1c(=O)[nH]c(=O)n2C
inactive: growth inhibition [1] 1.17% | growth inhibition [2] -4.34% | viability increase [3] 1.21% | viability [4] 102% | viability [5] 95.5% | inhibition [6] 1.67% | RAM network inhibition [7] 1.25%

COc1ccc(N2C(=O)C3CCCN3C2c2ccccc2)cc1 (configuration not stated)
inactive: growth inhibition [1] 4.01% | growth inhibition [2] -9.51% | viability increase [3] -0.65% | viability [4] 102% | viability [5] 101% | inhibition [6] 1.87% | RAM network inhibition [7] -0.32%

Cc1occc1C(=O)Nc1nnc(-c2ccncc2)s1
inactive: growth inhibition [1] 4.81% | growth inhibition [2] 5.91% | viability increase [3] -0.28% | viability [4] 100% | viability [5] 104% | inhibition [6] 0.705% | RAM network inhibition [7] -1.3%

CCCCn1c2nc3ccccc3nc2c2c(=N)oc(C)nc21
inactive: growth inhibition [1] -7.3% | growth inhibition [2] -6.79% | viability increase [3] -4.49% | viability [4] 96.6% | viability [5] 85.1% | inhibition [6] 0.265% | RAM network inhibition [7] 0.62%

O=C(CN1CCN(CC(=O)Nc2ccccn2)CC1)Nc1ccccn1
inactive: growth inhibition [1] -2.54% | growth inhibition [2] -0.335% | viability increase [3] -0.95% | viability [4] 98.6% | viability [5] 97.6% | inhibition [6] 0.705% | RAM network inhibition [7] 6.03%

CC1Cc2nc(SCC(=O)N3CCCC3)n(C)c(=O)c2S1 (configuration not stated)
inactive: growth inhibition [1] -3.58% | growth inhibition [2] -13.8% | viability increase [3] -3.27% | viability [4] 98.2% | viability [5] 87.9% | inhibition [6] 1.17% | RAM network inhibition [7] 5.83%

COc1ccc(Cl)cc1NC(=O)c1cnc2sccn2c1=O
inactive: growth inhibition [1] -6.94% | growth inhibition [2] 9.97% | viability increase [3] -5.14% | viability [4] 82.9% | viability [5] 82.6% | inhibition [6] 4.45% | RAM network inhibition [7] 6.59%

COc1ccccc1NC(=O)C1=C(C)NC(=O)NC1c1ccccc1F (configuration not stated)
inactive: growth inhibition [1] -7.88% | growth inhibition [2] -13.5% | viability increase [3] -0.75% | viability [4] 99.2% | viability [5] 107% | inhibition [6] 1.82% | RAM network inhibition [7] 2.41%

COc1ccc(S(=O)(=O)n2cnc3cc(C)c(C)cc32)cc1
inactive: growth inhibition [1] 3.51% | growth inhibition [2] 6.05% | viability increase [3] -1.56% | viability [4] 90.9% | viability [5] 93.4% | inhibition [6] 1.26% | RAM network inhibition [7] -1.04%

Cc1cc(N=CC2=C(O)CC(C)(C)CC2=O)no1
inactive: growth inhibition [1] -11.7% | growth inhibition [2] -3.7% | viability increase [3] 0.49% | viability [4] 93.2% | viability [5] 104% | inhibition [6] 1.94% | RAM network inhibition [7] 1.04%

CC(=O)N1CCN(CCN=CC2=C(O)CC(c3ccc(Cl)cc3)CC2=O)CC1 (configuration not stated)
inactive: growth inhibition [1] -8.45% | growth inhibition [2] -3.19% | viability increase [3] 1.98% | viability [4] 99.2% | viability [5] 101% | inhibition [6] 1.2% | RAM network inhibition [7] -0.17%

Cn1c(=O)c2c(nc(Sc3ncccn3)n2Cc2ccc(Cl)cc2)n(C)c1=O
inactive: growth inhibition [1] -0.82% | growth inhibition [2] 1.5% | viability increase [3] -2.38% | viability [4] 82.4% | viability [5] 71.1% | inhibition [6] 1.8% | RAM network inhibition [7] 0.26%

CC1(C)Cc2c(sc3nc(-c4cccs4)n(N)c(=O)c23)CO1
inactive: growth inhibition [1] -10.5% | growth inhibition [2] 18.5% | viability increase [3] -6.5% | viability [4] 42.1% | viability [5] 45.5% | inhibition [6] 0.19% | RAM network inhibition [7] 1.7%

O=C(C1CCN(S(=O)(=O)c2ccc(F)cc2)CC1)N1CC=C(c2ccccc2)CC1
inactive: growth inhibition [1] -0.895% | growth inhibition [2] -21% | viability increase [3] -2.73% | viability [4] 91% | viability [5] 89.7% | inhibition [6] 1.03% | RAM network inhibition [7] 1.27%

O=C(c1ccc(CS(=O)(=O)c2ccccc2)o1)N1CCOCC1
inactive: growth inhibition [1] -12.2% | growth inhibition [2] -15.5% | viability increase [3] -0.71% | viability [4] 105% | viability [5] 95.8% | inhibition [6] 1.19% | RAM network inhibition [7] 3.8%

CCn1c(C)nc2cc(S(=O)(=O)N3CCCC3)ccc21
inactive: growth inhibition [1] -1.56% | growth inhibition [2] 11.8% | viability increase [3] -1.11% | viability [4] 94.3% | viability [5] 88.6% | inhibition [6] 0.805% | RAM network inhibition [7] 2.71%
